Measurements from ChEMBL document CHEMBL1145082 (J Med Chem, 2003).

Columns and labels:
[1] = molecular target: 3-phosphoinositide-dependent protein kinase 1 (Homo sapiens) (UniProt O15530); assay: Inhibition of human 3-phosphoinositide-dependent protein kinase 1 at 10 uM; parameters: scale not given: the % may be the effect or the level left
Outline: (§1)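 Outsourced selectivity panel. Each kinase phosphorylated its own peptide or protein substrate in the presence of 10 µM compound and 10 µM ATP, within the linear time range. Activity given as mean percent of control incubations from duplicate determinations.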

[2] = molecular target: Tyrosine-protein kinase Blk (Homo sapiens) (UniProt P51451); assay: Inhibition of Blk (B lymphocyte kinase) at 10 uM; parameters: scale not given: the % may be the effect or the level left; outline: as §1
[3] = molecular target: Calcium/calmodulin-dependent protein kinase type IV (Homo sapiens) (UniProt Q16566); assay: Inhibition of Calcium/calmodulin-dependent protein kinase type IV at 10 uM; parameters: scale not given: the % may be the effect or the level left; outline: as §1
[4] = molecular target: Cyclin-dependent kinase 1 (Homo sapiens, UniProt P06493); assay: Inhibition of Cyclin-dependent kinase 1
Outline: (§2)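 Reaction started with 30–150 ng kinase, run 1 h at 30 °C. Peptides captured on streptavidin plates and counted. IC50 from 6–10 concentrations; ≥3 experiments in duplicate; ± SEM.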

[5] = molecular target: Tyrosine-protein kinase CSK (Homo sapiens) (UniProt P41240); assay: Inhibition of Csk tyrosine kinase at 10 uM; parameters: scale not given: the % may be the effect or the level left; outline: as §1
[6] = molecular target: Cyclin-dependent kinase 5/CDK5 activator 1 (Homo sapiens) (UniProt Q00535+Q15078); assay: Inhibition of Cyclin-dependent kinase 5-p35nck5a at 10 uM; assay type: protein-complex assay; parameters: scale not given: the % may be the effect or the level left; outline: as §1
[7] = molecular target: CDK3/cyclin E (Homo sapiens) (UniProt P24864+O96020+Q00526); assay: Inhibition of cyclin-dependent kinase 3-cyclin E at 10 uM; assay type: protein-complex assay; parameters: scale not given: the % may be the effect or the level left; outline: as §1
[8] = molecular target: CDK6/cyclin D3 (Homo sapiens) (UniProt P30281+Q00534); assay: Inhibition of Cyclin-dependent kinase 6-cyclin D3 at 10 uM; assay type: protein-complex assay; parameters: scale not given: the % may be the effect or the level left; outline: as §1
[9] = molecular target: Fibroblast growth factor receptor 3 (Homo sapiens) (UniProt P22607); assay: Inhibition of Fibroblast growth factor receptor 3 at 10 uM; parameters: scale not given: the % may be the effect or the level left; outline: as §1
[10] = molecular target: Glycogen synthase kinase-3 beta (Homo sapiens) (UniProt P49841); assay: Inhibition of human glycogen synthase kinase-3beta (GSK3-beta) at 10 uM; parameters: scale not given: the % may be the effect or the level left
Outline: (§3)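 Upstate kinase selectivity panel: each kinase phosphorylated its peptide or protein substrate with 10 µM compound present and 10 µM ATP. Reactions were linear with time. Activity is reported as the mean percentage of control incubations, from duplicate determinations.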

[11] = molecular target: Inhibitor of nuclear factor kappa-B kinase subunit beta (Homo sapiens) (UniProt O14920); assay: Inhibition of I-kappa-B-kinase beta at 10 uM; parameters: scale not given: the % may be the effect or the level left; outline: as §1
[12] = molecular target: Ribosomal protein S6 kinase alpha-5 (Homo sapiens) (UniProt O75582); assay: Inhibition of human MSK-1 kinase at 10 uM; parameters: scale not given: the % may be the effect or the level left; outline: as §1
[13] = molecular target: Mitogen-activated protein kinase 1 (Mus musculus) (UniProt P63085); assay: Inhibition of mouse Mitogen-activated protein kinase 2 at 10 uM; parameters: scale not given: the % may be the effect or the level left; outline: as §3
[14] = molecular target: Dual specificity mitogen-activated protein kinase kinase 6 (Homo sapiens) (UniProt P52564); assay: Inhibition of human Mitogen activated protein kinase kinase 6 at 10 uM; parameters: scale not given: the % may be the effect or the level left; outline: as §1
[15] = molecular target: Dual specificity mitogen-activated protein kinase kinase 7 (Homo sapiens) (UniProt O14733); assay: Inhibition of human Mitogen activated protein kinase kinase 7 beta at 10 uM; parameters: scale not given: the % may be the effect or the level left; outline: as §1
[16] = molecular target: Platelet-derived growth factor receptor alpha (Homo sapiens) (UniProt P16234); assay: Inhibition of Platelet-derived growth factor receptor alpha at 10 uM; parameters: scale not given: the % may be the effect or the level left; outline: as §1
[17] = molecular target: Protein kinase C beta type (Homo sapiens, UniProt P05771); assay: Inhibition of human Protein kinase C beta 2 at 10 uM; parameters: scale not given: the % may be the effect or the level left; outline: as §1
[18] = molecular target: RAF proto-oncogene serine/threonine-protein kinase (Homo sapiens) (UniProt P04049); assay: Inhibition of human RAF proto-oncogene serine/threonine-protein kinase (c-RAF) at 10 uM; parameters: scale not given: the % may be the effect or the level left; outline: as §1
[19] = molecular target: Platelet-derived growth factor receptor beta (Homo sapiens) (UniProt P09619); assay: Inhibition of Platelet-derived growth factor receptor beta at 10 uM; parameters: scale not given: the % may be the effect or the level left; outline: as §1
Bos taurus = organism: Bos taurus; assay: Inhibition of bovine Protein kinase A at 10 uM; parameters: scale not given: the % may be the effect or the level left; outline: as §1
[20] = molecular target: RAC-alpha serine/threonine-protein kinase (Homo sapiens) (UniProt P31749); assay: Inhibition of human Protein kinase B alpha at 10 uM; parameters: scale not given: the % may be the effect or the level left; outline: as §1
[21] = molecular target: T1, Protein kinase C gamma type (Homo sapiens, UniProt P05129); assay: Inhibition of human Protein kinase C gamma at 10 uM; parameters: scale not given: the % may be the effect or the level left; outline: as §1
[22] = molecular target: T1, Protein kinase C gamma type; assay: Inhibition of Protein kinase C gamma (PKC-gamma)
Outline: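 Recombinant human PKCα, PKCγ or PKCβII (5–10 mU) phosphorylating histone H1 (0.1 mg/mL) with 33P-ATP, total ATP 10 µM. Buffer 50 mM Hepes pH 7.4 with Triton X-100, CaCl2, Mg acetate, phosphatidylserine and diacylglycerol. Run 40 min at room temperature, stopped with phosphoric acid, then P30 filter counting. IC50 from 6–10 concentrations; ≥3 experiments in duplicate; ± SEM.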

[23] = molecular target: RAC-beta serine/threonine-protein kinase (Homo sapiens) (UniProt P31751); assay: Inhibition of Protein kinase B beta at 10 uM; parameters: scale not given: the % may be the effect or the level left; outline: as §1
[24] = Inhibitory activity against Protein kinase A was determined
[25] = molecular target: Protein kinase C alpha type (Homo sapiens, UniProt P17252); assay: Inhibition of human Protein kinase C alpha at 10 uM; parameters: scale not given: the % may be the effect or the level left; outline: as §1
[26] = molecular target: MAP kinase-activated protein kinase 5 (Homo sapiens) (UniProt Q8IW41); assay: Inhibition of human Protein kinase PRAK at 10 uM; parameters: scale not given: the % may be the effect or the level left; outline: as §1
[27] = molecular target: Tyrosine-protein kinase Lyn (Homo sapiens) (UniProt P07948); assay: Inhibition of Protein tyrosine kinase Lyn at 10 uM; parameters: scale not given: the % may be the effect or the level left; outline: as §1
[28] = molecular target: Protein kinase C theta type (Homo sapiens, UniProt Q04759); assay: Inhibition of Protein kinase C theta at 10 uM; parameters: scale not given: the % may be the effect or the level left; outline: as §1
[29] = molecular target: Serine/threonine-protein kinase Chk1 (Homo sapiens) (UniProt O14757); assay: Inhibition of human Serine/threonine-protein kinase Chk1 at 10 uM; parameters: scale not given: the % may be the effect or the level left; outline: as §3
[30] = molecular target: Ribosomal protein S6 kinase (P70S6K) (Homo sapiens) (UniProt Q9UBS0+P23443); assay: Inhibition of human Ribosomal protein S6 kinase (p70S6K) at 10 uM; assay type: protein-complex assay; parameters: scale not given: the % may be the effect or the level left; outline: as §3
[31] = molecular target: Proto-oncogene tyrosine-protein kinase Src (Homo sapiens) (UniProt P12931); assay: Inhibition of human Src tyrosine kinase at 10 uM; parameters: scale not given: the % may be the effect or the level left; outline: as §3
[32] = molecular target: Mitogen-activated protein kinase 11 (Homo sapiens) (UniProt Q15759); assay: Inhibition of human Stress activated protein kinase 2b at 10 uM; parameters: scale not given: the % may be the effect or the level left; outline: as §3
[33] = Inhibition of Vascular endothelial growth factor receptor 2; parameters: species or system Homo sapiens; outline: as §2
[34] = molecular target: Insulin-like growth factor 1 receptor (Homo sapiens) (UniProt P08069); assay: Inhibition of Type 1 insulin like growth factor receptor at 10 uM; parameters: scale not given: the % may be the effect or the level left; outline: as §1
[35] = molecular target: Mitogen-activated protein kinase 9 (Homo sapiens) (UniProt P45984); assay: Inhibition of human c-Jun N-terminal kinase 2-alpha 2 at 10 uM; parameters: scale not given: the % may be the effect or the level left; outline: as §3
[36] = molecular target: Tyrosine-protein kinase Lck (Homo sapiens) (UniProt P06239); assay: Inhibition of human p56 Lck tyrosine kinase at 10 uM; parameters: scale not given: the % may be the effect or the level left; outline: as §3

Chain of RAC-alpha serine/threonine-protein kinase (Homo sapiens) (P31749 whole entry): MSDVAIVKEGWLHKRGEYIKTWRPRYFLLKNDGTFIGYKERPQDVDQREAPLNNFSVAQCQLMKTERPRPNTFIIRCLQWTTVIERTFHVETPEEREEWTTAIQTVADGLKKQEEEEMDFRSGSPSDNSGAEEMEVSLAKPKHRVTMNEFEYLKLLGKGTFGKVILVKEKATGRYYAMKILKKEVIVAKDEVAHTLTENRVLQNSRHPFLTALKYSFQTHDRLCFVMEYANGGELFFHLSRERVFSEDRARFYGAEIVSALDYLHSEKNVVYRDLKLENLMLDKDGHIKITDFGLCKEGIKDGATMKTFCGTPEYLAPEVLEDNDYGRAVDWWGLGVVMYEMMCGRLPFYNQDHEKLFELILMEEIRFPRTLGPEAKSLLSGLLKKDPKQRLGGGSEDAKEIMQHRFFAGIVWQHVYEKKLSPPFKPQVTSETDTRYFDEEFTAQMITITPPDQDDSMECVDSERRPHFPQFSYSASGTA
Chain of Protein kinase C beta type (P05771 2-671 limits assumed): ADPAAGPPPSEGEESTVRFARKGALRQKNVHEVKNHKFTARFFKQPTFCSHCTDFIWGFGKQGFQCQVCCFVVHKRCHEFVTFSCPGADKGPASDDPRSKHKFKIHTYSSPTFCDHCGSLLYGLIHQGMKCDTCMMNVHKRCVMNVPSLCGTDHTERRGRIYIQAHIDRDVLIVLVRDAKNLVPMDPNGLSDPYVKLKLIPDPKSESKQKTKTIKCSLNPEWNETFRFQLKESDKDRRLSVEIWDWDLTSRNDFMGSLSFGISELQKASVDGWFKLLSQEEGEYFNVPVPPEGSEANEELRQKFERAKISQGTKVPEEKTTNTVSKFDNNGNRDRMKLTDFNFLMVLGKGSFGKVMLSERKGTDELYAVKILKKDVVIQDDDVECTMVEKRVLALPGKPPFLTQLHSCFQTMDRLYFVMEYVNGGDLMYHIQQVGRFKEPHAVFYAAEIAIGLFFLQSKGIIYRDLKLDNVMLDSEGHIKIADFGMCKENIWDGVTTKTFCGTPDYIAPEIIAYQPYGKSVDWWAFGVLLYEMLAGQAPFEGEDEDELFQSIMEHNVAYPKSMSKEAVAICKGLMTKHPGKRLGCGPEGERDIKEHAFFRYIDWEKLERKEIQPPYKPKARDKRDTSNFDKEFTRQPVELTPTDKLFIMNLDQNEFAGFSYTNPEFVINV
Chain of Calcium/calmodulin-dependent protein kinase type IV (Homo sapiens) (Q16566 whole entry): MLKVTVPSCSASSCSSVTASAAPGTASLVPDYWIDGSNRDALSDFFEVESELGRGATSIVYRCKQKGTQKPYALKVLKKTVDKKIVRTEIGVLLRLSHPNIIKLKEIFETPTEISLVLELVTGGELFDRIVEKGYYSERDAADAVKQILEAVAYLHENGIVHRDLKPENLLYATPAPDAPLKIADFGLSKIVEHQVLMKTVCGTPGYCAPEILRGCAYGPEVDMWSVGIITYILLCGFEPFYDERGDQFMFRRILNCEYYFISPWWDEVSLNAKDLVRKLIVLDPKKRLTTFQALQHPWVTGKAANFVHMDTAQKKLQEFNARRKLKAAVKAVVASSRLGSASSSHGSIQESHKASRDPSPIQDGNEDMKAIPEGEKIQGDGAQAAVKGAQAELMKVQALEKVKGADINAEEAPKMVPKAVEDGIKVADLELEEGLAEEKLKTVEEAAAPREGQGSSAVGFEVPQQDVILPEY
Chain of Tyrosine-protein kinase CSK (Homo sapiens) (P41240 2-450 limits assumed): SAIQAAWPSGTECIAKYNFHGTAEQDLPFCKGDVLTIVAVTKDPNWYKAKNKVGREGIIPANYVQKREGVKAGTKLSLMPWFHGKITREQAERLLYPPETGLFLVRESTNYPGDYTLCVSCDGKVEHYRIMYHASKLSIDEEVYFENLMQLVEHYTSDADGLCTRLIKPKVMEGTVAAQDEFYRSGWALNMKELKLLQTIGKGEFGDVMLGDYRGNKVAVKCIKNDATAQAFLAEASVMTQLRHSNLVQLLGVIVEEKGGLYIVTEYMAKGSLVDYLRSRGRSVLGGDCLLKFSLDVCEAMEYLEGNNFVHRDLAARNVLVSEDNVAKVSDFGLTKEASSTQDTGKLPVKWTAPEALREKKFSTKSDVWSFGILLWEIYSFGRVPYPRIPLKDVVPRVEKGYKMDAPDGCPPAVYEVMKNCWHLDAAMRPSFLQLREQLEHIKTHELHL
Chain of Protein kinase C theta type (Q04759 whole entry, looked up): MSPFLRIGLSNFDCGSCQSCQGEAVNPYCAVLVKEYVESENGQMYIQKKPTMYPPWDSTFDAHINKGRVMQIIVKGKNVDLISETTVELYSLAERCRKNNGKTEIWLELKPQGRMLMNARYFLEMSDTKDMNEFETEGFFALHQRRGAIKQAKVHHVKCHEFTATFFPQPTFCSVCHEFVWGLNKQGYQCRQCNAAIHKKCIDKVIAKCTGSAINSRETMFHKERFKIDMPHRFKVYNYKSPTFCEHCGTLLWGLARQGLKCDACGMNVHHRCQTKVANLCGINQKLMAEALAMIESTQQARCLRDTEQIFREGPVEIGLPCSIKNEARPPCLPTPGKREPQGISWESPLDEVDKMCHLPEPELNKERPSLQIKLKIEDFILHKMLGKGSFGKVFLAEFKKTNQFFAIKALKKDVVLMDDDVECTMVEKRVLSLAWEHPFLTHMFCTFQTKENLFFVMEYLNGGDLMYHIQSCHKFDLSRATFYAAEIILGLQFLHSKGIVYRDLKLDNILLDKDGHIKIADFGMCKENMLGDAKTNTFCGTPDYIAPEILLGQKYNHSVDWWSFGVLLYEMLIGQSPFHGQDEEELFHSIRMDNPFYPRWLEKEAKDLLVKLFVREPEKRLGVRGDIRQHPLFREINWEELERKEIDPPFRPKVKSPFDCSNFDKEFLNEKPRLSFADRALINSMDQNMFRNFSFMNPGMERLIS
Chain of Proto-oncogene tyrosine-protein kinase Src (Homo sapiens) (P12931 2-536 limits assumed): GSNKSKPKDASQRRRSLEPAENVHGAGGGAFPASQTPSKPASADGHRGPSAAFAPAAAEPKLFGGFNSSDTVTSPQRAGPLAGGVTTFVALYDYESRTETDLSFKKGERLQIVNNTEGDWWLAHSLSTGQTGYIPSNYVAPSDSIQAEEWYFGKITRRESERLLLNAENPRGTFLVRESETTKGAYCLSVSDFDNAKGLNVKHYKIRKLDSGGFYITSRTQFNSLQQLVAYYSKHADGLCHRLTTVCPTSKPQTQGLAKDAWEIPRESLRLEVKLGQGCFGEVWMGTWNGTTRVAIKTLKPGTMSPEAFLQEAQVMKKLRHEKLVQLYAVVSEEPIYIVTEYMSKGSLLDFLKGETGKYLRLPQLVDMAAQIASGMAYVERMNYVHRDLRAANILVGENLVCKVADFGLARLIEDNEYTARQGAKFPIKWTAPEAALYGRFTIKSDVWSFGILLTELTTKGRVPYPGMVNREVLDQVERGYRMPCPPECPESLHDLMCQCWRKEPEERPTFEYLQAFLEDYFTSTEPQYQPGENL
Chain of Dual specificity mitogen-activated protein kinase kinase 6 (Homo sapiens) (P52564 whole entry): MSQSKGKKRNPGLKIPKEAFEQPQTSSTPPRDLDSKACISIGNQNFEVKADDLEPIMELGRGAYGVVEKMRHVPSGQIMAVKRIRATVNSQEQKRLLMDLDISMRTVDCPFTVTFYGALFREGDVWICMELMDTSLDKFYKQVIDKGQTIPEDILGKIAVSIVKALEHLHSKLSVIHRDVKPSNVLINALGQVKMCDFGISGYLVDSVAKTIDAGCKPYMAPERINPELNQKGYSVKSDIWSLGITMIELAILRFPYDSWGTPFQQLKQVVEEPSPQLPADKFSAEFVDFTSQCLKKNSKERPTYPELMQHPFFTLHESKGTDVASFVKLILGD
Chain of Tyrosine-protein kinase Blk (Homo sapiens) (P51451 2-505 limits assumed): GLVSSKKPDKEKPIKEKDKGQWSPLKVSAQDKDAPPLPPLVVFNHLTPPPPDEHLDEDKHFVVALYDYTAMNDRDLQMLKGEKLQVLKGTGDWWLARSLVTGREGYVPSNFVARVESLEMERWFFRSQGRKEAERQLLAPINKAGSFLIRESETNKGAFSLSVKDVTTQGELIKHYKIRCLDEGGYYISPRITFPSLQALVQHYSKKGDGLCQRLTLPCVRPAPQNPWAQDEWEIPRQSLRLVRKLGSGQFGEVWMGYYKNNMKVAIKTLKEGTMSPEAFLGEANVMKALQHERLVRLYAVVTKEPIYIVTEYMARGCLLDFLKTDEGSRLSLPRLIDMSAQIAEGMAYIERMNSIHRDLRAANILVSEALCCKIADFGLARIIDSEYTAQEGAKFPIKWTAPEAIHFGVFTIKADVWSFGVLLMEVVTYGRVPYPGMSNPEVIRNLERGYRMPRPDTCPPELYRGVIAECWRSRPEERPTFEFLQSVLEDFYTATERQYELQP

Activity [1] | Activity [2] | Activity [3] | IC50 [4] | Activity [5] | Activity [6] | Activity [7] | Activity [8] | Activity [9] | Activity [10] | Activity [11] | Activity [12] | Activity [13] | Activity [14] | Activity [15] | Activity [16] | Activity [17] | Activity [18] | Activity [19] | Activity (Bos taurus) | Structure (SMILES) | other results
90% | 90% | 84% | > 10 µM | 84% | 82% | 72% | 97% | 58% | 0% | 97% | 61% | 85% | 87% | 129% | 130% | 15% | 91% | 84% | 88% | O=C1NC(=O)C2=C1c1cn(c3ncccc13)CCOCCOCCOCCn1cc2c2cccnc21 | Activity [20]: 97%; Activity [21]: 77%; IC50 [22]: > 10 µM; Activity [23]: 93%; IC50 [24]: > 10 µM; Activity [25]: 51%; Activity [26]: 88%; Activity [27]: 99%; Activity [28]: 71%; Activity [29]: 101%; Activity [30]: 92%; Activity [31]: 90%; Activity [32]: 105%; IC50 [33]: > 10 µM; Activity [34]: 107%; Activity [35]: 76%; Activity [36]: 194%
94% | 96% | 88% | > 10 µM | 103% | 105% | 97% | 97% | 61% | 0% | 101% | 89% | 88% | 85% | 132% | 112% | 69% | 97% | 86% | 94% | O=C1NC(=O)C2=C1c1cn(c3ncccc13)CCOCCOCCOCCOCCn1cc2c2cccnc21 | Activity [20]: 102%; Activity [21]: 96%; IC50 [22]: > 10 µM; Activity [23]: 97%; IC50 [24]: > 10 µM; Activity [25]: 94%; Activity [26]: 102%; Activity [27]: 92%; Activity [28]: 88%; Activity [29]: 102%; Activity [30]: 93%; Activity [31]: 89%; Activity [32]: 104%; IC50 [33]: > 10 µM; Activity [34]: 97%; Activity [35]: 97%; Activity [36]: 174%
